In ChEMBL document CHEMBL3997850 (ACS Med Chem Lett, 2017):

Experiments:
[1] = target: Voltage-gated inwardly rectifying potassium channel KCNH2 (Homo sapiens, UniProt Q12809); experiment: Inhibition of human ERG by patch clamp method
Cytochrome P450 2C9 = Cytochrome P450 2C9 (Homo sapiens, UniProt P11712); experiment: Inhibition of recombinant human CYP2C9 assessed as decrease in hydroxylation of 7-methoxy-4-(trifluoromethyl)-coumarin by fluorimetric method; type: ADME; settings: recombinant enzyme
Outline: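 Recombinant human isozymes with substrate at Km concentration: CYP2C9 with 7-methoxy-4-(trifluoromethyl)coumarin, CYP2D6 with 7-methoxy-4-methylcoumarin. Hydroxylation read fluorimetrically, inhibitor 0–25 µM.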

Cynomolgus monkey = experiment: AUC in cynomolgus monkey at 4 mg/kg, iv or 10 mg/kg, po by LC/MS/MS analysis; type: ADME, organism-based, Macaca fascicularis; settings: in vivo
Outline: (§1)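 Male cynomolgus monkeys given 4 mg/kg IV (5% DMAC, 40% propylene glycol in saline) or 10 mg/kg orally (0.5% methylcellulose). EDTA plasma collected pre-dose through 24 h. Acetonitrile protein precipitation, then LC/MS/MS quantification, linear 2–10000 nM. PK parameters by standard non-compartmental methods.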

[2] = Half life in cynomolgus monkey at 10 mg/kg, po by LC/MS/MS analysis; type: ADME, organism-based, Macaca fascicularis; settings: in vivo; outline: as §1
[3] = AUC in mouse CT26 cells allografted immunocompetent Balb/c mouse model at 30 mg/kg, po by LC/MS/MS analysis; type: ADME, organism-based; settings: in vivo
Cytochrome P450 1A2 = target: T1, Cytochrome P450 1A2 (Homo sapiens, UniProt P05177); experiment: Inhibition of recombinant human CYP1A2 assessed as decrease in hydroxylation of 7-benzyloxy-4-trifluoromethyl-coumarin by fluorescence assay; type: ADME; settings: recombinant enzyme
T1 sequence (P05177 whole entry): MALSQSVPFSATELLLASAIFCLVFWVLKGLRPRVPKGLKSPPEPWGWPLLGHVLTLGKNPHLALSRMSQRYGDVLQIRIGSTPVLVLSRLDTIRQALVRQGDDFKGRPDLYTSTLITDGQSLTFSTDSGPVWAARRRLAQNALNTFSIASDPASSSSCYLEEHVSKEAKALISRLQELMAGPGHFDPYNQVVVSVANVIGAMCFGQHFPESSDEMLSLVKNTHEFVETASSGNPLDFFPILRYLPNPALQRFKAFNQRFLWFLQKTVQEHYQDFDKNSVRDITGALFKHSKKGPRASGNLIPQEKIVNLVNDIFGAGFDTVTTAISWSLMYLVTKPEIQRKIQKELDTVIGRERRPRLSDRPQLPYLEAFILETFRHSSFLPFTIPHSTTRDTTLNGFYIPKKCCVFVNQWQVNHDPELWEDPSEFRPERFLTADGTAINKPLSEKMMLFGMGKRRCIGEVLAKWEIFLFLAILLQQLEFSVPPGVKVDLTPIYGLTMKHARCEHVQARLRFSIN
Outline: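 Recombinant human CYP1A2 or CYP3A4 with 7-benzyloxy-4-trifluoromethyl-coumarin at Km concentration; hydroxylation read by fluorescence. Inhibitor tested at 0–25 µM.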

[4] = Clearance in rat at 5 mg/kg, iv or 5 mg/kg, po by LC/MS/MS analysis; type: ADME, organism-based; settings: in vivo
Outline: (§2)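 Male rats, 5 mg/kg IV in 10% DMAC/saline or 5 mg/kg oral in 0.5% aqueous methylcellulose. Plasma (EDTA) sampled pre-dose to 24 h. Quantified by acetonitrile precipitation and LC/MS/MS (2–10000 nM range, 0.1 mL). Non-compartmental analysis of concentration–time data.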

[5] = Clearance in cynomolgus monkey at 4 mg/kg, iv or 10 mg/kg, po by LC/MS/MS analysis; type: ADME, organism-based, Macaca fascicularis; settings: in vivo; outline: as §1
[6] = Volume of distribution at steady state in beagle dog at 5 mg/kg, iv or 10 mg/kg, po by LC/MS/MS analysis; type: ADME, organism-based, Canis lupus familiaris; settings: in vivo, read-out: Vdss
Outline: (§3)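 Male beagle dogs dosed 5 mg/kg IV in 10% DMAC in saline or 10 mg/kg oral in 5% DMAC in 0.5% methylcellulose. EDTA blood taken from pre-dose to 24 h and spun to plasma. Plasma proteins precipitated with acetonitrile, then LC/MS/MS (linear 2–10000 nM, 0.1 mL plasma). Parameters derived by non-compartmental analysis.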

[7] = Half life in beagle dog at 10 mg/kg, po by LC/MS/MS analysis; type: ADME, organism-based, Canis lupus familiaris; settings: in vivo; outline: as §3
[8] = Oral bioavailability in rat at 5 mg/kg by LC/MS/MS analysis; type: ADME, organism-based; settings: in vivo; outline: as §2
[9] = Oral bioavailability in cynomolgus monkey at 10 mg/kg by LC/MS/MS analysis; type: ADME, organism-based, Macaca fascicularis; settings: in vivo; outline: as §1
Canis familiaris [10] = experiment: Toxicity in dog up to 500 mg/kg/day after 28 days by clinical pathology test; type: organism-based, Canis lupus familiaris; settings: in vivo, 672 h
Canis familiaris [11] = experiment: Toxicity in dog up to 500 mg/kg/day after 28 days by histopathology test; type: organism-based, Canis lupus familiaris; settings: in vivo, 672 h
Canis familiaris [12] = experiment: Toxicity in dog assessed as change in body weight up to 500 mg/kg/day after 28 days; type: organism-based, Canis lupus familiaris; settings: in vivo, 672 h
Canis familiaris [13] = experiment: Toxicity in dog assessed as effect on food consumption up to 500 mg/kg/day after 28 days; type: organism-based, Canis lupus familiaris; settings: in vivo, 672 h

Sequence of Cytochrome P450 2C9 (P11712 whole entry): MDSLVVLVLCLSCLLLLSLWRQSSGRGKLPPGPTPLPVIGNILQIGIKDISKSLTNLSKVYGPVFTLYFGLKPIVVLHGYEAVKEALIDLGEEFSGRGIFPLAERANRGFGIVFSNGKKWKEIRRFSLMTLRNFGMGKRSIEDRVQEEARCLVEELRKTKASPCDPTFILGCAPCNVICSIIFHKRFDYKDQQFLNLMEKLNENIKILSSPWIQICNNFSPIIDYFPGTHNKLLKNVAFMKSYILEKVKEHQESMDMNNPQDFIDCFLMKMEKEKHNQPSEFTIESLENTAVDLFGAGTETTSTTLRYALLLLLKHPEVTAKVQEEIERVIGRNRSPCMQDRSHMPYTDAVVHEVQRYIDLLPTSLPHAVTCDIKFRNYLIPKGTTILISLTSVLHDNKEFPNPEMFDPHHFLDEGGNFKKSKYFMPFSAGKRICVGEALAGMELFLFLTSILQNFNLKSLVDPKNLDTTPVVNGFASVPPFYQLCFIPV
Sequence of Voltage-gated inwardly rectifying potassium channel KCNH2 (Q12809 whole entry): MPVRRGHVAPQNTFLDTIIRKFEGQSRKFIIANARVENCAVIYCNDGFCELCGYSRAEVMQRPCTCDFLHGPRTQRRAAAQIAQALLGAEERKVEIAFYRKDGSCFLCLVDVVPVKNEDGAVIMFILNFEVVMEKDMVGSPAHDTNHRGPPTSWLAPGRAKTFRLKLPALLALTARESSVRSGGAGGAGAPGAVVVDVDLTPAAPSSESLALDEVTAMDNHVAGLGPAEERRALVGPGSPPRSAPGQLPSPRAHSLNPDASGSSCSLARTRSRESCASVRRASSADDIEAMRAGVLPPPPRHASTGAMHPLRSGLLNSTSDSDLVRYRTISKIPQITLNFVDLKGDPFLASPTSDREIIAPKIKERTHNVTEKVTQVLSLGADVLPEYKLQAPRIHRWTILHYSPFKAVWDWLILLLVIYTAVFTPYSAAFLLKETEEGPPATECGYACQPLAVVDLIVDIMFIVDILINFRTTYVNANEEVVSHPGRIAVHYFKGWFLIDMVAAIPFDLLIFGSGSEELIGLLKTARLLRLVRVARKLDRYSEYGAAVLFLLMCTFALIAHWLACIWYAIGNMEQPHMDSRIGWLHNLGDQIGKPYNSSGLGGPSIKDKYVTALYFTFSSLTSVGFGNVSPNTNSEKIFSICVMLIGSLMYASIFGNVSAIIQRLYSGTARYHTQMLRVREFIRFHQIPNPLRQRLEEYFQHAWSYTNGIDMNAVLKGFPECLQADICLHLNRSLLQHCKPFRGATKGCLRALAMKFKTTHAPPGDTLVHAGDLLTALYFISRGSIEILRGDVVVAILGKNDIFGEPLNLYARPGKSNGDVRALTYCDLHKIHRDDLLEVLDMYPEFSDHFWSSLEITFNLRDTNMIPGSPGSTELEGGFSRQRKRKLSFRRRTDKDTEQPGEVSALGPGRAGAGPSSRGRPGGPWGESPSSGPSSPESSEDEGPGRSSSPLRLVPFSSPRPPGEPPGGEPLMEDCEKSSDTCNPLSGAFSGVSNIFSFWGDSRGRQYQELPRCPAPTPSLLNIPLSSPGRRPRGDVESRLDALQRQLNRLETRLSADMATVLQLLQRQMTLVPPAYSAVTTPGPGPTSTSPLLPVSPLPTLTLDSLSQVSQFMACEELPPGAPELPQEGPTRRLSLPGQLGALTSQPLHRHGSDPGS

inhibition (INH) (Cytochrome P450 2C9): Not Active
AUC (Cynomolgus monkey): 9.3 µM·h
half-life [2]: 2.7 h
AUC [3]: 15 µM·h
inhibition (INH) (Cytochrome P450 1A2): Not Active
clearance [4]: 18.3 mL/min/kg
clearance [5]: 13.3 mL/min/kg
Vd [6]: 0.7 L/kg
half-life [7]: 4.9 h
bioavailability [8]: 11%
bioavailability [9]: 33%
Structure (SMILES): NS(=O)(=O)NCCNc1nonc1C(=NO)Nc1ccc(F)c(Br)c1 [EPACADOSTAT]
inhibition (INH) [1]: Not Active
Activity (Canis familiaris [10]): Non-Toxic
Activity (Canis familiaris [11]): Non-Toxic
Activity (Canis familiaris [12]): Non-Toxic
Activity (Canis familiaris [13]): Non-Toxic
